ChEMBL document CHEMBL1151705, “Novel azalides derived from 16-membered macrolides. Part II: Isolation of the linear 9-formylcarboxylic acid and its sequential macrocyclization with an amino alcohol or an azidoamine” (2008)
Converted amounts (≈) assume the structure as drawn.

Assays:
Type in all cases: functional
Streptococcus pyogenes [1] = experiment: Antimicrobial activity against Streptococcus pyogenes 2 constitutively expressing ermB after 20 hrs by agar dilution method
How it was run: (§1)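 Streptococci, H. influenzae and M. catarrhalis were precultured on blood agar plates. Suspensions of about 10⁶ CFU/ml were inoculated onto sensitivity disk agar supplemented with 5% horse blood and incubated at 37 °C for 20 h. MIC was read as the lowest drug concentration with no visible growth.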

Streptococcus pneumoniae [2] = experiment: Antimicrobial activity against Streptococcus pneumoniae 6 constitutively expressing ermB after 20 hrs by agar dilution method; conditions: Streptococcus pneumoniae, 20 h; read-out: MIC; how it was run: as §1
Streptococcus pneumoniae [3] = experiment: Antimicrobial activity against drug-susceptible Streptococcus pneumoniae DP1 Type1 after 20 hrs by agar dilution method; conditions: Streptococcus pneumoniae, 20 h; read-out: MIC; how it was run: as §1
Haemophilus influenzae [4] = experiment: Antimicrobial activity against drug-susceptible Haemophilus influenzae 4 after 20 hrs by agar dilution method; conditions: Haemophilus influenzae, 20 h; read-out: MIC; how it was run: as §1
Streptococcus pneumoniae [5] = experiment: Antimicrobial activity against Streptococcus pneumoniae 9 expressing mefA after 20 hrs by agar dilution method; conditions: Streptococcus pneumoniae, 20 h; read-out: MIC; how it was run: as §1
Staphylococcus aureus [6] = experiment: Antimicrobial activity against drug-susceptible Staphylococcus aureus 209P JC-1 after 20 hrs by agar dilution method; conditions: Staphylococcus aureus, 209P, 20 h; read-out: MIC
How it was run: (§2)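 Agar dilution MIC. S. aureus seed culture was grown in sensitivity test broth. Cell suspension (about 10⁶ CFU/ml) was inoculated onto sensitivity disk agar with 5% horse blood and incubated at 37 °C for 20 h. MIC was the lowest drug concentration that prevented visible growth.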

Haemophilus influenzae [7] = experiment: Antimicrobial activity against drug-susceptible Haemophilus influenzae 3 after 20 hrs by agar dilution method; conditions: Haemophilus influenzae, 20 h; read-out: MIC; how it was run: as §1
Haemophilus influenzae [8] = experiment: Antimicrobial activity against drug-susceptible Haemophilus influenzae 2 after 20 hrs by agar dilution method; conditions: Haemophilus influenzae, 20 h; read-out: MIC; how it was run: as §1
Streptococcus pneumoniae [9] = experiment: Antimicrobial activity against Streptococcus pneumoniae 5 constitutively expressing ermB/mefA after 20 hrs by agar dilution method; conditions: Streptococcus pneumoniae, 20 h; read-out: MIC; how it was run: as §1
Streptococcus pneumoniae [10] = experiment: Antimicrobial activity against Streptococcus pneumoniae 8 expressing inducible ermB after 20 hrs by agar dilution method; conditions: Streptococcus pneumoniae, 20 h; read-out: MIC; how it was run: as §1
Staphylococcus aureus [11] = experiment: Antimicrobial activity against Staphylococcus aureus 4 constitutively expressing ermA after 20 hrs by agar dilution method; how it was run: as §2
Streptococcus pyogenes [12] = experiment: Antimicrobial activity against Streptococcus pyogenes 3 expressing mefA after 20 hrs by agar dilution method; conditions: Streptococcus pyogenes, 20 h; read-out: MIC; how it was run: as §1
Staphylococcus aureus [13] = experiment: Antimicrobial activity against drug-susceptible Staphylococcus aureus 3 after 20 hrs by agar dilution method; conditions: Staphylococcus aureus, 20 h; read-out: MIC; how it was run: as §2
Staphylococcus aureus [14] = experiment: Antimicrobial activity against drug-susceptible Staphylococcus aureus 2 after 20 hrs by agar dilution method; conditions: Staphylococcus aureus, 20 h; read-out: MIC; how it was run: as §2
Streptococcus pneumoniae [15] = experiment: Antimicrobial activity against Streptococcus pneumoniae 7 expressing inducible ermB after 20 hrs by agar dilution method; conditions: Streptococcus pneumoniae, 20 h; read-out: MIC; how it was run: as §1
Streptococcus pyogenes [16] = experiment: Antimicrobial activity against drug-susceptible Streptococcus pyogenes 1 after 20 hrs by agar dilution method; conditions: Streptococcus pyogenes, 20 h; read-out: MIC; how it was run: as §1
Moraxella catarrhalis [17] = experiment: Antimicrobial activity against drug-susceptible Moraxella catarrhalis 2 after 20 hrs by agar dilution method; conditions: Moraxella catarrhalis, 20 h; read-out: MIC; how it was run: as §1
Staphylococcus aureus [18] = experiment: Antimicrobial activity against Staphylococcus aureus 6 expressing inducible ermB after 20 hrs by agar dilution method; how it was run: as §2
Moraxella catarrhalis [19] = experiment: Antimicrobial activity against drug-susceptible Moraxella catarrhalis 1 after 20 hrs by agar dilution method; conditions: Moraxella catarrhalis, 20 h; read-out: MIC; how it was run: as §1
Haemophilus influenzae [20] = experiment: Antimicrobial activity against drug-susceptible Haemophilus influenzae 1 after 20 hrs by agar dilution method; conditions: Haemophilus influenzae, 20 h; read-out: MIC; how it was run: as §1
Streptococcus pneumoniae [21] = experiment: Antimicrobial activity against drug-susceptible Streptococcus pneumoniae 2 after 20 hrs by agar dilution method; conditions: Streptococcus pneumoniae, 20 h; read-out: MIC; how it was run: as §1
Staphylococcus aureus [22] = experiment: Antimicrobial activity against Staphylococcus aureus 5 expressing inducible ermB after 20 hrs by agar dilution method; conditions: Staphylococcus aureus, 20 h; read-out: MIC; how it was run: as §2
Streptococcus pneumoniae [23] = experiment: Antimicrobial activity against Streptococcus pneumoniae 10 expressing mefA after 20 hrs by agar dilution method; conditions: Streptococcus pneumoniae, 20 h; read-out: MIC; how it was run: as §1

Structure (SMILES)	MIC (Streptococcus pyogenes [1]) [µg/mL]	MIC (Streptococcus pneumoniae [2]) [µg/mL]	MIC (Streptococcus pneumoniae [3]) [µg/mL]	MIC (Haemophilus influenzae [4]) [µg/mL]	MIC (Streptococcus pneumoniae [5]) [µg/mL]	MIC (Staphylococcus aureus [6]) [µg/mL]	MIC (Haemophilus influenzae [7]) [µg/mL]	MIC (Haemophilus influenzae [8]) [µg/mL]	MIC (Streptococcus pneumoniae [9]) [µg/mL]	MIC (Streptococcus pneumoniae [10]) [µg/mL]	MIC (Staphylococcus aureus [11]) [µg/mL]	MIC (Streptococcus pyogenes [12]) [µg/mL]	MIC (Staphylococcus aureus [13]) [µg/mL]	MIC (Staphylococcus aureus [14]) [µg/mL]	MIC (Streptococcus pneumoniae [15]) [µg/mL]	MIC (Streptococcus pyogenes [16]) [µg/mL]	MIC (Moraxella catarrhalis [17]) [µg/mL]	MIC (Staphylococcus aureus [18]) [µg/mL]	MIC (Moraxella catarrhalis [19]) [µg/mL]	MIC (Haemophilus influenzae [20]) [µg/mL]	other results
CCOC(=O)[C@H]1[C@H](C)O[C@@H](O[C@H]2[C@H](N(C)C)[C@@H](O)[C@H](O[C@H]3[C@@H](CC=O)C[C@@H](C)[C@@H](O)CN(CCCCc4ccccc4)CCCCNC(=O)C[C@@H](OC(=O)CC)[C@@H]3OC)O[C@@H]2C)C[C@@]1(C)OC(C)=O	> 128	> 128	0.13 (≈ 0.133 µM)	8 (≈ 8.18 µM)	0.13 (≈ 0.133 µM)	0.25 (≈ 0.256 µM)	4 (≈ 4.09 µM)	1 (≈ 1.02 µM)	> 128	8 (≈ 8.18 µM)	> 128	0.25 (≈ 0.256 µM)	0.5 (≈ 0.511 µM)	1 (≈ 1.02 µM)	8 (≈ 8.18 µM)	0.06 (≈ 0.0613 µM)	0.25 (≈ 0.256 µM)	1 (≈ 1.02 µM)	0.13 (≈ 0.133 µM)	16 (≈ 16.4 µM)	MIC (Streptococcus pneumoniae [21]): 0.25 µg/mL (≈ 0.256 µM); MIC (Staphylococcus aureus [22]): 0.25 µg/mL (≈ 0.256 µM); MIC (Streptococcus pneumoniae [23]): 0.13 µg/mL (≈ 0.133 µM)
CCOC(=O)[C@H]1[C@H](C)O[C@@H](O[C@H]2[C@H](N(C)C)[C@@H](O)[C@H](O[C@H]3[C@@H](CC=O)C[C@@H](C)[C@@H](O)CN(CCCCc4ccccc4)CCC[C@@H](C)OC(=O)C[C@@H](OC(=O)CC)[C@@H]3OC)O[C@@H]2C)C[C@@]1(C)OC(C)=O	64 (≈ 64.4 µM)	64 (≈ 64.4 µM)	0.06 (≈ 0.0604 µM)	16 (≈ 16.1 µM)	0.13 (≈ 0.131 µM)	0.25 (≈ 0.252 µM)	8 (≈ 8.05 µM)	0.5 (≈ 0.503 µM)	> 128	1 (≈ 1.01 µM)	> 128	0.25 (≈ 0.252 µM)	0.25 (≈ 0.252 µM)	1 (≈ 1.01 µM)	1 (≈ 1.01 µM)	0.13 (≈ 0.131 µM)	0.5 (≈ 0.503 µM)	0.5 (≈ 0.503 µM)	0.25 (≈ 0.252 µM)	32 (≈ 32.2 µM)	MIC (Streptococcus pneumoniae [21]): 0.06 µg/mL (≈ 0.0604 µM); MIC (Staphylococcus aureus [22]): 0.25 µg/mL (≈ 0.252 µM); MIC (Streptococcus pneumoniae [23]): 0.06 µg/mL (≈ 0.0604 µM)
CCOC(=O)[C@H]1[C@H](C)O[C@@H](O[C@H]2[C@H](N(C)C)[C@@H](O)[C@H](O[C@H]3[C@@H](CC=O)C[C@@H](C)[C@@H](OC(C)=O)CN(CCCCc4ccccc4)CCCNC(=O)C[C@@H](OC(=O)CC)[C@@H]3OC)O[C@@H]2C)C[C@@]1(C)OC(C)=O	> 128	> 128	0.25 (≈ 0.248 µM)	4 (≈ 3.98 µM)	0.25 (≈ 0.248 µM)	0.25 (≈ 0.248 µM)	2 (≈ 1.99 µM)	0.5 (≈ 0.497 µM)	> 128	32 (≈ 31.8 µM)	> 128	0.5 (≈ 0.497 µM)	0.5 (≈ 0.497 µM)	1 (≈ 0.994 µM)	32 (≈ 31.8 µM)	0.13 (≈ 0.129 µM)	0.25 (≈ 0.248 µM)	1 (≈ 0.994 µM)	0.25 (≈ 0.248 µM)	16 (≈ 15.9 µM)	MIC (Streptococcus pneumoniae [21]): 0.5 µg/mL (≈ 0.497 µM); MIC (Staphylococcus aureus [22]): 0.25 µg/mL (≈ 0.248 µM); MIC (Streptococcus pneumoniae [23]): 0.25 µg/mL (≈ 0.248 µM)
CCOC(=O)[C@H]1[C@H](C)O[C@@H](O[C@H]2[C@H](N(C)C)[C@@H](O)[C@H](O[C@H]3[C@@H](CC=O)C[C@@H](C)[C@@H](OC(C)=O)CN(CCCCc4ccccc4)CC[C@@H](C)OC(=O)C[C@@H](OC(=O)CC)[C@@H]3OC)O[C@@H]2C)C[C@@]1(C)OC(C)=O	> 128	> 128	0.25 (≈ 0.245 µM)	16 (≈ 15.7 µM)	0.5 (≈ 0.49 µM)	0.5 (≈ 0.49 µM)	16 (≈ 15.7 µM)	2 (≈ 1.96 µM)	> 128	> 128	> 128	0.5 (≈ 0.49 µM)	0.5 (≈ 0.49 µM)	1 (≈ 0.979 µM)	> 128	0.25 (≈ 0.245 µM)	0.5 (≈ 0.49 µM)	1 (≈ 0.979 µM)	0.25 (≈ 0.245 µM)	> 128	MIC (Streptococcus pneumoniae [21]): 0.25 µg/mL (≈ 0.245 µM); MIC (Staphylococcus aureus [22]): 0.5 µg/mL (≈ 0.49 µM); MIC (Streptococcus pneumoniae [23]): 0.25 µg/mL (≈ 0.245 µM)
CCOC(=O)[C@H]1[C@H](C)O[C@@H](O[C@H]2[C@H](N(C)C)[C@@H](O)[C@H](O[C@H]3[C@@H](CC=O)C[C@@H](C)[C@@H](OC(C)=O)CN(CCCCc4ccccc4)C[C@@H](C)OC(=O)C[C@@H](OC(=O)CC)[C@@H]3OC)O[C@@H]2C)C[C@@]1(C)OC(C)=O	> 128	> 128	1 (≈ 0.993 µM)	> 128	2 (≈ 1.99 µM)	4 (≈ 3.97 µM)	> 128	> 128	> 128	> 128	> 128	4 (≈ 3.97 µM)	4 (≈ 3.97 µM)	> 128	> 128	2 (≈ 1.99 µM)	> 128	8 (≈ 7.94 µM)	8 (≈ 7.94 µM)	> 128	MIC (Streptococcus pneumoniae [21]): 2 µg/mL (≈ 1.99 µM); MIC (Staphylococcus aureus [22]): 4 µg/mL (≈ 3.97 µM); MIC (Streptococcus pneumoniae [23]): 2 µg/mL (≈ 1.99 µM)
